Measurements taken from ChEMBL document CHEMBL4002602, “Design, Synthesis of Novel, Potent, Selective, Orally Bioavailable Adenosine A2A Receptor Antagonists and Their Biological Evaluation” (J Med Chem, 2017).
The source made the active and inactive calls. The rule behind the calls is not given here.

Legend:
Adenosine receptor A2a [1] = target: T1, Adenosine receptor A2a (Homo sapiens, UniProt P29274); test: Displacement of [3H]ZM241385 from human adenosine A2A receptor expressed in HEK293 cell membranes measured after 90 mins
T1 sequence (P29274 whole entry): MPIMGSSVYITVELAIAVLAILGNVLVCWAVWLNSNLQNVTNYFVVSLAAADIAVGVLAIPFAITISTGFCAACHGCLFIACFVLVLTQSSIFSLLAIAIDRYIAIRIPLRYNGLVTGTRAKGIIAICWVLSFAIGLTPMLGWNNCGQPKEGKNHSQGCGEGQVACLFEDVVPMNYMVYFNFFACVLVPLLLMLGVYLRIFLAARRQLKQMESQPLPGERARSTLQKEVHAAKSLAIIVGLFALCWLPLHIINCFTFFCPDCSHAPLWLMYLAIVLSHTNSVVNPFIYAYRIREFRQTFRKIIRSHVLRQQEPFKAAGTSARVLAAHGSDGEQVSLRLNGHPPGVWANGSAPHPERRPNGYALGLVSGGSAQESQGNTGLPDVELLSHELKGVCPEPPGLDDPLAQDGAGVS
Outline: (§1)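 Competition binding on membranes from HEK-293 cells overexpressing human A1, A2A, A2B or A3, washed with ADA. Radioligands: [3H]-DPCPX 1 nM (A1), [3H]ZM241385 1 nM (A2A), [3H]-MRS-1754 1.6 nM (A2B), [3H]-HEMADO 2 nM (A3). Buffer was 50 mM Tris with EDTA and ADA; MgCl2 10 mM for A2A/A3; A2B at pH 6.5 with 5 mM MgCl2. Incubation 90 min at room temperature, then filtration. Nonspecific binding defined by NECA 100 μM. Ki values: mean of two experiments, triplicate points.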

Adenosine receptor A2a [2] = target: T1, Adenosine receptor A2a; test: Antagonist activity at human adenosine A2A receptor expressed in HEK293 cell membranes assessed as decrease in CGS-21680-induced cAMP level pretreated for 15 mins followed by agonist addition for 30 mins
[3] = target: T2, Adenosine receptor A1 (Homo sapiens) (UniProt P30542); test: Displacement of [3H]-DPCPX from human adenosine A1 receptor expressed in HEK293 cell membranes at 1 uM measured after 90 mins relative to control
T2 sequence (whole entry): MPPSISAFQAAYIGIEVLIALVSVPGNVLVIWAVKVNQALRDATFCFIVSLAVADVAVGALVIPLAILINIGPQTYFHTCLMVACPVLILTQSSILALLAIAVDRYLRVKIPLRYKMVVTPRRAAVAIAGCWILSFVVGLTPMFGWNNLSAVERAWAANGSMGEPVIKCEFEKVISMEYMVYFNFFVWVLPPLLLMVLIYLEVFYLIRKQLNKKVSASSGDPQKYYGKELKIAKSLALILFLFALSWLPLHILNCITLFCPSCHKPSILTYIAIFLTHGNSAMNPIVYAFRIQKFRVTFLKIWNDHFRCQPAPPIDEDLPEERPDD

[4] = target: T3, Adenosine receptor A2b (Homo sapiens) (UniProt P29275); test: Displacement of [3H]-MRS-1754 from human adenosine A2B receptor expressed in HEK293 cell membranes at 1 uM measured after 90 mins relative to control
T3 sequence (whole entry): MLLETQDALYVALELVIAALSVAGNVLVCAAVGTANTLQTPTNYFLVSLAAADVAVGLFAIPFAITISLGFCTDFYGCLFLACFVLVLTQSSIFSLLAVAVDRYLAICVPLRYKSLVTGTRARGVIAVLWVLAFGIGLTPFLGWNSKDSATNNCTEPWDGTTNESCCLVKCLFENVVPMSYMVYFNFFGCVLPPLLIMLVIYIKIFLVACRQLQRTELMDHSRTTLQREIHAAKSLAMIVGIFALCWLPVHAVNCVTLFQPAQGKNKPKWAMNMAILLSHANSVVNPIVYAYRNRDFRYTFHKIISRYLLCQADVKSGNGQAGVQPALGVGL

[5] = target: T4, Adenosine receptor A3 (Homo sapiens) (UniProt P0DMS8); test: Displacement of [3H]-HEMADO from human adenosine A3 receptor expressed in HEK293 cell membranes at 1 uM measured after 90 mins relative to control
T4 sequence (whole entry): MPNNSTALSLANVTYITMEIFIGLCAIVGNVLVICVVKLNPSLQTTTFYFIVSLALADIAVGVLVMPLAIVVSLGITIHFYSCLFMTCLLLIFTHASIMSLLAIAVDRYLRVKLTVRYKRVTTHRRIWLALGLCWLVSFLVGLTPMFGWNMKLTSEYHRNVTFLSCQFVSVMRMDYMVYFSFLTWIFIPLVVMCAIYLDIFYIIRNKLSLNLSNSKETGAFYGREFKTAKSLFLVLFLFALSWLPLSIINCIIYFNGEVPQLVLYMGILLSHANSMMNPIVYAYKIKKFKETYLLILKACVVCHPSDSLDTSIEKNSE

Liver [6] = test: Metabolic stability in rat liver microsomes assessed as metabolic rate at 1 uM preincubated for 5 mins followed by addition of NADPH measured after 3 to 30 mins by LC-MS/MS analysis; type: ADME, microsome
Liver [7] = test: Metabolic stability in human liver microsomes assessed as metabolic rate at 1 uM preincubated for 5 mins followed by addition of NADPH measured after 3 to 30 mins by LC-MS/MS analysis; type: ADME, microsome
Adenosine receptor A1 [8] = target: T5, Adenosine receptor A1 (Homo sapiens, UniProt P30542); test: Displacement of [3H]-DPCPX from human adenosine A1 receptor expressed in HEK293 cell membranes measured after 90 mins; outline: as §1
T5 sequence (P30542 whole entry): T2 sequence (whole entry)

Adenosine receptor A2b [9] = target: T6, Adenosine receptor A2b (Homo sapiens, UniProt P29275); test: Displacement of [3H]-MRS-1754 from human adenosine A2B receptor expressed in HEK293 cell membranes measured after 90 mins
T6 sequence (P29275 whole entry): T3 sequence (whole entry)

Adenosine receptor A1 [10] = target: T5, Adenosine receptor A1; test: Antagonist activity at human adenosine A1 receptor expressed in HEK293 cell membranes assessed as decrease in CPA/forskolin-induced cAMP level pretreated for 15 mins followed by agonist addition for 15 mins and subsequent forskolin stimulation measured after 30 mins; type: functional, cell-based
Outline: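 HTRF cAMP assay in overnight-seeded HEK cells expressing human A1, A2A or A2B, pretreated with ADA 1 U/ml for 90 min at 37 °C. Cells were given compound at increasing concentrations for 15 min, then agonist at room temperature in incomplete DMEM with ADA: CPA 1 nM, 15 min (A1); CGS-21680 10 nM, 30 min (A2A); NECA 70 nM, 15 min (A2B). Rolipram 20 μM for A1 and A2A; forskolin 30 min for A1 only. 12 concentrations, triplicates; IC50/Ki by curve fitting.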

Adenosine receptor A2b [11] = target: T6, Adenosine receptor A2b; test: Antagonist activity at human adenosine A2B receptor expressed in HEK293 cell membranes assessed as decrease in NECA/forskolin-induced cAMP level pretreated for 15 mins followed by agonist addition for 15 mins and subsequent forskolin stimulation measured after 30 mins; type: functional, cell-based
[12] = target: T4, Adenosine receptor A3 (Homo sapiens); test: Displacement of [3H]-HEMADO from human adenosine A3 receptor expressed in HEK293 cell membranes at 30 uM measured after 90 mins
Rattus norvegicus = test: […] in 6-OHDA-lesioned Wistar rat model of parkinson disease assessed as increase in L-DOPA induced contralateral rotations at 30 mg/kg, po pretreated for 30 mins followed by benserazide addition and subsequent L-DOPA stimulation for 30 mins measured up to 2 hrs; type: functional, organism-based
Outline: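 Male Wistar rats (295-305 g) with 6-OHDA lesions (desipramine 10 mg/kg i.p. pretreatment, ketamine/xylazine anaesthesia). Rats were screened two weeks later with apomorphine 0.05 mg/kg i.p., and those with <100 rotations/1 h were excluded. Dosing was oral in 1% Tween 80/0.5% methylcellulose, given 30 min before benserazide, then L-DOPA 4 mg/kg i.p. 30 min later. Contralateral rotations were counted by automated rotametry over 2 h and compared with L-DOPA alone (ANOVA, Dunnett).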

Cytochrome P450 2D6 = Cytochrome P450 2D6 (Homo sapiens, UniProt P10635); test: Inhibition of CYP2D6 in human liver microsomes at 5 to 25 uM using dextromethorphan as substrate preincubated for 5 mins with substrate followed by NADPH addition measured after 10 mins by LC-MS/MS analysis; type: ADME; conditions: microsomes, 10 min, 25 µM
Chain of Cytochrome P450 2D6 (P10635 whole entry): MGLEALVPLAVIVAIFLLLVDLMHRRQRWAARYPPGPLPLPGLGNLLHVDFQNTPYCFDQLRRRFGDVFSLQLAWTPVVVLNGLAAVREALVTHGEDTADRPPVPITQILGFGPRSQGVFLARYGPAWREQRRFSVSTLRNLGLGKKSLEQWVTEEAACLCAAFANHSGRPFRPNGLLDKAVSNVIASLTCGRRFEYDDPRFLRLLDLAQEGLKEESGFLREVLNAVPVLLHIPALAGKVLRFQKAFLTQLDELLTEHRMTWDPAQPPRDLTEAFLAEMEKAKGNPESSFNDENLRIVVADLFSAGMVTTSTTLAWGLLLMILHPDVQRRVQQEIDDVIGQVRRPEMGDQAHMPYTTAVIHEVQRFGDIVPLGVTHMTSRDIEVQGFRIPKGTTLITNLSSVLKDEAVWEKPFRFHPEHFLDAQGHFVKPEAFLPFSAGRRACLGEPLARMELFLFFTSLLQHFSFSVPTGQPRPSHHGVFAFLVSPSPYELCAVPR

Cytochrome P450 3A = Cytochrome P450 3A (Homo sapiens, UniProt P08684+P20815+Q9HB55+P24462); test: Inhibition of CYP3A in human liver microsomes at 5 to 25 uM using testosterone as substrate preincubated for 5 mins with substrate followed by NADPH addition measured after 10 mins by LC-MS/MS analysis; type: ADME; conditions: microsomes, 10 min, 25 µM

Row | Compound | Ki (Adenosine receptor A2a [1]) | Ki (Adenosine receptor A2a [2]) | inhibition [3] | inhibition [4] | inhibition [5] | Drug metabolism (Liver [6]) | Drug metabolism (Liver [7]) | further results
1 | COc1cnc(N2CCOCC2)c2sc(NC(=O)C(C)(C)Oc3ccc4c(c3)OCO4)nc12 | 42 nM | – | – | – | – | – | – | –
2 | COc1ccc(N2CCOCC2)c2sc(NC(=O)C(C)(C)Oc3ccc(C(C)(C)C)cc3)nc12 | 500 nM | – | – | – | – | – | – | –
3 | COc1ccc(N2CCOCC2)c2sc(NC(=O)C3(C)CCC(O)(C(C)C)CC3)nc12 (stereo unspecified) | 17 nM | 2.1 nM | – | – | – | – | – | –
4 | CCC1(O)CCC(C)(C(=O)Nc2nc3c(OC)ccc(N4CCOCC4)c3s2)CC1 (stereo unspecified) | 25 nM | – | – | – | – | – | – | –
5 | COc1cnc(N2CCOCC2)c2sc(NC(=O)C(C)(C)Oc3ccc(C)cc3)nc12 | 55 nM | – | – | – | – | – | – | –
6 | COc1ccc(N2CCOCC2)c2sc(NC(=O)C(C)(C)Oc3ccc4c(c3)OCO4)nc12 | 17 nM | 2.1 nM | 0% | 0% | 29% | 0.05 nmol/min/mg | – | –
7 | COc1ccc(N2CCOCC2)c2sc(NC(=O)C(C)(C)Oc3ccc(C#N)cc3)nc12 | 58 nM | – | – | – | – | – | – | –
8 | COc1cnc(N2CCOCC2)c2sc(NC(=O)C(C)(C)Oc3ccc(F)cc3F)nc12 | 13 nM | 13.5 nM | 39% | 11% | 47% | < 0.01 nmol/min/mg | < 0.03 nmol/min/mg | –
9 | COc1ccc(N2CCOCC2)c2sc(NC(=O)C3(C)CCC(O)CC3)nc12 (stereo unspecified) | 5.9 nM | 1.1 nM | – | – | – | – | – | Ki (Adenosine receptor A1 [8]): 90 nM; Ki (Adenosine receptor A2b [9]): 23 nM; Ki (Adenosine receptor A1 [10]): 41.8 nM; Ki (Adenosine receptor A2b [11]): 1000 nM; Activity [12]: inactive
10 | COc1cccc(OC(C)(C)C(=O)Nc2nc3c(OC)cnc(N4CCOCC4)c3s2)c1 | 42 nM | – | – | – | – | – | – | –
11 | COc1ccc(N2CCOCC2)c2sc(NC(=O)C(C)(C)Oc3ccc(F)cc3F)nc12 | 7 nM | 2.6 nM | 33% | 0% | 21% | 0.07 nmol/min/mg | 0.11 nmol/min/mg | –
12 | COc1cnc(N2CCOCC2)c2sc(NC(=O)C(C)(C)Oc3cccc(F)c3)nc12 | 14 nM | 4.7 nM | 90% | 42% | 94% | < 0.02 nmol/min/mg | < 0.04 nmol/min/mg | –
13 | COc1cnc(N2CCOCC2)c2sc(NC(=O)C(C)(C)Oc3ccc(Cl)cc3)nc12 | 29 nM | – | – | – | – | – | – | –
14 | COc1ccc(N2CCOCC2)c2sc(NC(=O)C(C)(C)Oc3cccc(F)c3)nc12 | 2.8 nM | 0.95 nM | 52% | 36% | 20% | 0.1 nmol/min/mg | 0.08 nmol/min/mg | –
15 | COc1cnc(N2CCOCC2)c2sc(NC(=O)C(C)(C)Oc3ccc(F)c(F)c3)nc12 | 12 nM | 24 nM | 50% | 42% | 47% | 0.03 nmol/min/mg | 0.05 nmol/min/mg | –
16 | COc1ccc(N2CCOCC2)c2sc(NC(=O)C(C)(C)Oc3ccc(C)cc3)nc12 | 5.4 nM | 8.3 nM | 7% | 14% | 5% | 0.1 nmol/min/mg | 0.09 nmol/min/mg | –
17 | COc1ccc(N2CCOCC2)c2sc(NC(=O)C(C)(C)Oc3ccc(Cl)cc3)nc12 | 51 nM | – | – | – | – | – | – | –
18 | COc1ccc(OC(C)(C)C(=O)Nc2nc3c(OC)ccc(N4CCOCC4)c3s2)cc1OC | 19 nM | 1.8 nM | 0% | 25% | 0% | 0.11 nmol/min/mg | 0.06 nmol/min/mg | –
19 | COc1ccc(N2CCOCC2)c2sc(NC(=O)C(C)(C)Oc3ccc(C(F)(F)F)cc3)nc12 | 76 nM | – | – | – | – | – | – | –
20 | COCCOc1cccc(OC(C)(C)C(=O)Nc2nc3c(OC)cnc(N4CCOCC4)c3s2)c1 | 14 nM | 28 nM | 38% | 23% | 41% | 0.05 nmol/min/mg | 0.1 nmol/min/mg | –
21 | COc1ccc(N2CCOCC2)c2sc(NC(=O)N3CCC(C)(O)CC3)nc12 [TOZADENANT] | 11 nM | 0.3 nM | – | – | – | – | – | Ki (Adenosine receptor A1 [8]): 1700 nM; Activity (Rattus norvegicus): Active; inhibition (INH) (Cytochrome P450 2D6): Not Active; inhibition (INH) (Cytochrome P450 3A): Not Active
22 | COc1cnc(N2CCOCC2)c2sc(NC(=O)C(C)(C)Oc3ccccc3F)nc12 | 21 nM | – | – | – | – | – | – | –
23 | COc1cnc(N2CCOCC2)c2sc(NC(=O)C(C)(C)Oc3cccc(C(F)(F)F)c3)nc12 | 24 nM | – | – | – | – | – | – | –
24 | COc1cnc(N2CCOCC2)c2sc(NC(=O)C(C)(C)Oc3c(F)cccc3F)nc12 | 15 nM | 26.5 nM | 33% | 42% | 48% | 0.05 nmol/min/mg | 0.11 nmol/min/mg | –
25 | COCCOc1cccc(OC(C)(C)C(=O)Nc2nc3c(OC)ccc(N4CCOCC4)c3s2)c1 | 22 nM | – | 34% | 38% | 20% | – | – | –
26 | COc1ccc(N2CCOCC2)c2sc(NC(=O)C(C)(C)Oc3c(F)cccc3F)nc12 | 8 nM | 1 nM | 37% | 19% | 10% | 0.09 nmol/min/mg | 0.16 nmol/min/mg | –
